Measurements taken from ChEMBL document CHEMBL1667804, “Design and synthesis of caffeoyl-anilides as portmanteau inhibitors of HIV-1 integrase and CCR5” (Bioorg Med Chem, 2011).
The source made the active and inactive calls. No cut-off for these calls is given here.

Experiments:
[1] = biological target: Human immunodeficiency virus type 1 integrase (Human immunodeficiency virus 1) (UniProt Q7ZJM1); test: Inhibition of full-length recombinant HIV1 integrase at 20 ug/ml
Method in brief: (§1)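 Kit ELISA-type strand-transfer assay. Biotin end-labelled double-stranded HIV-1 LTR U5 donor oligo bound on streptavidin plates, then full-length recombinant HIV-1 integrase loaded. Compound added, followed by a 3′-end-modified double-stranded target oligo. Screened at 20 µg/mL, IC50 determined in µg/mL and converted to molar. Sodium azide positive control.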

[2] = system: Human immunodeficiency virus 1; test: Antiviral activity against HIV1 NL4.3 infected in human CEM-GFP T cells assessed as inhibition of p24 antigen production at highest non cytotoxic concentration after 7 days by ELISA; type: functional, CCRF-CEM
Method in brief: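 HIV-1 NL4.3 infection of CEM-GFP cells at MOI 0.05, with compound at the highest noncytotoxic concentration (95% viability in MTT) for 7 days. p24 in day-7 supernatant measured by capture ELISA. Reported as % decrease versus untreated infected cells. Preliminary screen by GFP microfluorometry.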

[3] = system: Human immunodeficiency virus 1; test: Antiviral activity against HIV1 NL4.3 infected in human CEM-GFP T cells assessed as inhibition of p24 antigen production after 7 days by ELISA; type: functional, organism-based; settings: Human immunodeficiency virus 1, NL4.3, CCRF-CEM, 168 h
Method in brief: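 CEM-GFP cells infected with HIV-1 NL4.3 at MOI 0.05, then cultured with compound for up to 7 days after infection. Day-7 supernatant p24 measured by antigen-capture ELISA. EC50 is the concentration giving 50% inhibition of virus production against untreated infected cells (n = 3). AZT positive control.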

[4] = Cytotoxicity against human CEM-GFP cells after 48 hrs by MTT assay; type: cell-based, CCRF-CEM
Method in brief: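 MTT assay in CEM-GFP cells (2 × 10^4/well), 48 h exposure over a range of concentrations, with untreated and vehicle controls. Formazan dissolved and read at 540 nm. CC50 is the concentration giving 50% cytotoxicity in uninfected cells (n = 3).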

[5] = Therapeutic index, ratio of CC50 for human CEM-GFP cells to EC50 for HIV1 NL4.3; type: cell-based; settings: read-out: Ratio CC50/EC50
[6] = biological target: Human immunodeficiency virus type 1 integrase (Human immunodeficiency virus 1, UniProt Q7ZJM1); test: Inhibition of full-length recombinant HIV1 integrase; method in brief: as §1
Human immunodeficiency virus type 1 integrase, sequence (Q7ZJM1 whole entry): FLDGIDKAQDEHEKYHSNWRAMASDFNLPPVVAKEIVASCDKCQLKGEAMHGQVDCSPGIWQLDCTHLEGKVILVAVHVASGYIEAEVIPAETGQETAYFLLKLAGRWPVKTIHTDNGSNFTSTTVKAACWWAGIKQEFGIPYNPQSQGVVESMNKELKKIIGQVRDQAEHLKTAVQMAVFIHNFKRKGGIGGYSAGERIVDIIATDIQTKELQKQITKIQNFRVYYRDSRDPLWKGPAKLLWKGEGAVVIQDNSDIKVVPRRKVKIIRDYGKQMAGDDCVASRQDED

[7] = system: Human immunodeficiency virus 1; test: Antiviral activity against R5 tropic HIV1 IndieC infected in human TZM-bl cells expressing CD4, CCR5 and CXCR4 assessed as inhibition of virus entry at highest non cytotoxic concentration after 48 hrs by luciferase assay; type: functional
Method in brief: (§2)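 TZM-bl cells (10^4/well) seeded and left overnight at 37 °C. Compound added in DMEM/10% FBS for 1 h, then cells washed and infected for 4 h with IndieC (R5) or IIIB (X4).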

[8] = system: Human immunodeficiency virus 1; test: Antiviral activity against X4 tropic HIV1 3B infected in human TZM-bl cells expressing CD4, CCR5 and CXCR4 assessed as inhibition of virus entry at highest non cytotoxic concentration after 48 hrs by luciferase assay; type: functional; method in brief: as §2
[9] = biological target: Human immunodeficiency virus type 1 reverse transcriptase (Human immunodeficiency virus 1) (UniProt Q72547); test: Inhibition of HIV1 reverse transcriptase
[10] = Cytotoxicity against human CEM-GFP cells assessed as highest non cytotoxic concentration after 48 hrs by MTT assay; type: cell-based, CCRF-CEM; settings: read-out: MNCC
Method in brief: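 Viability by MTT in CEM-GFP cells after 48 h, absorbance at 540 nm. Viability first measured at three concentrations, then further dilutions made to find the concentration giving 95% viability.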

[11] = biological target: Human immunodeficiency virus type 1 integrase (Human immunodeficiency virus 1) (UniProt Q7ZJM1); settings: 5 ug/ml

Human immunodeficiency virus type 1 integrase (Human immunodeficiency virus 1), sequence (Q7ZJM1 as listed by the source): as the sequence (Q7ZJM1 whole entry) above

| Structure (SMILES) | inhibition [1] | EC50 [3] | IC50 [6] | Activity [9] | inhibition (INH) [2] | CC50 at 48 h [4] | selectivity ratio [5] | inhibition (INH) [7] | inhibition (INH) [8] | MNTC at 48 h [10] | inhibition [11] |
| --- | --- | --- | --- | --- | --- | --- | --- | --- | --- | --- | --- |
| O=C(/C=C/c1ccc(O)c(O)c1)c1ccc(NC(=O)C23C[C@H]4C[C@@H](C2)C[C@@H](C3)C4)cc1 | 67.7% | 4.2 µM | 36.8 µM | inactive | 86.1% | 13.5 µM | 3.2 | 59.6% | 0% | 6000 nM |  |
| Nc1ccc(C(=O)/C=C/c2ccc(O)c(O)c2)cc1 |  |  |  | inactive | 0% |  |  |  |  | 3900 nM |  |
| [N-]=[N+]=[N-] [SODIUM AZIDE] |  |  | 1.2 µM | inactive |  |  |  |  |  |  | 98.8% |
| Cc1cn([C@H]2C[C@H](N=[N+]=[N-])[C@@H](CO)O2)c(=O)[nH]c1=O [ZIDOVUDINE] |  | 1.1 µM |  | inactive | 89.8% | 24.1 µM |  |  |  | 5000 nM |  |
| CC(C)C(=O)Nc1ccc(C(=O)/C=C/c2ccc(O)c(O)c2)cc1 |  |  |  | inactive | 0% |  |  |  |  | 1500 nM |  |
| O=C(/C=C/c1ccc(O)c(O)c1)c1ccc(NC(=O)c2ccccc2)cc1 | 56% | 1.6 µM | 50.2 µM | inactive | 73% | 20.3 µM | 13 | 58.6% | 27.8% | 2800 nM |  |
| COc1ccc(C(=O)Nc2ccc(C(=O)/C=C/c3ccc(O)c(O)c3)cc2)cc1 | 66.8% | 1.9 µM | 25.2 µM | inactive | 92.4% | 32.3 µM | 17.4 | 55.8% | 0% | 6400 nM |  |

Continued, in another order:

| inhibition [1] | EC50 [3] | IC50 [6] | Activity [9] | Structure (SMILES) | inhibition (INH) [2] | CC50 at 48 h [4] | selectivity ratio [5] | inhibition (INH) [7] | inhibition (INH) [8] | MNTC at 48 h [10] | inhibition [11] |
| --- | --- | --- | --- | --- | --- | --- | --- | --- | --- | --- | --- |
|  |  |  | inactive | O=C(/C=C/c1ccc(O)c(O)c1)c1ccc(NC(=O)c2ccc3ccccc3c2)cc1 | 0% |  |  |  |  | 2400 nM |  |
|  |  |  | inactive | O=C(/C=C/c1ccc(O)c(O)c1)c1ccc(NC(=O)c2ccc(F)cc2F)cc1 | 16% |  |  |  |  | 6300 nM |  |
|  |  |  | inactive | CC(C)CC(=O)Nc1ccc(C(=O)/C=C/c2ccc(O)c(O)c2)cc1 | 0% |  |  |  |  | 1400 nM |  |
|  |  |  | inactive | O=C(/C=C/c1ccc(O)c(O)c1)c1ccc(NC(=O)c2ccco2)cc1 | 24.2% |  |  |  |  | 2900 nM |  |
|  |  |  | inactive | CC(=O)Nc1ccc(C(=O)/C=C/c2ccc(O)c(O)c2)cc1 | 0% |  |  |  |  | 1700 nM |  |
| 74% | 1.6 µM | 28.5 µM | inactive | O=C(/C=C/c1ccc(O)c(O)c1)c1ccc(NC(=O)c2ccc(F)c(F)c2)cc1 | 77.6% | 15.7 µM | 9.8 | 71.5% | 0% | 2500 nM |  |
|  |  |  | inactive | O=C(/C=C/c1ccc(O)c(O)c1)c1ccc(NC(=O)c2cccs2)cc1 | 0% |  |  |  |  | 2700 nM |  |
| 66.5% | 0.9 µM | 44.6 µM | inactive | O=C(Cc1cccs1)Nc1ccc(C(=O)/C=C/c2ccc(O)c(O)c2)cc1 | 71.6% | 51.4 µM | 59.1 | 52.9% | 0% | 2600 nM |  |
|  |  |  | inactive | O=C(/C=C/c1ccc(O)c(O)c1)c1ccc(NC(=O)c2ccc(C(F)(F)F)cc2F)cc1 | 10.9% |  |  |  |  | 2200 nM |  |
